Source: PubChem BioAssay
TRPC6 inh – mouse TRPC6 channel inhibition; Q61143; HEK293-TRPC6, membrane potential dye, ACh-evoked depolarization; active compounds read low; B-score at 10 µM; 1.1% of 310,000 active; AID 2553;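 active = B-score under library mean minus 3 SD, initial fluorescence not abnormally high, positive integrated signal ratio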;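 note: B-score derived from integrated fluorescence ratio over the kinetic read; more negative B-score means stronger inhibition of depolarization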
TRPC4 act – activators of mouse TRPC4 channel; HEK293 TRPC4beta/mu-opioid, Fluo4 calcium fluorescence; active compounds read high; B-score at 10 µM; 0.49% of 310,000 active; Q9QUQ5;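 active = B-score above 5 SD of library B-scores, and initial fluorescence ratio not above library mean plus 5 SD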;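 note: positive B-score marks a calcium rise read as TRPC4 activation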
Target sequence (Q9QUQ5 whole entry, looked up): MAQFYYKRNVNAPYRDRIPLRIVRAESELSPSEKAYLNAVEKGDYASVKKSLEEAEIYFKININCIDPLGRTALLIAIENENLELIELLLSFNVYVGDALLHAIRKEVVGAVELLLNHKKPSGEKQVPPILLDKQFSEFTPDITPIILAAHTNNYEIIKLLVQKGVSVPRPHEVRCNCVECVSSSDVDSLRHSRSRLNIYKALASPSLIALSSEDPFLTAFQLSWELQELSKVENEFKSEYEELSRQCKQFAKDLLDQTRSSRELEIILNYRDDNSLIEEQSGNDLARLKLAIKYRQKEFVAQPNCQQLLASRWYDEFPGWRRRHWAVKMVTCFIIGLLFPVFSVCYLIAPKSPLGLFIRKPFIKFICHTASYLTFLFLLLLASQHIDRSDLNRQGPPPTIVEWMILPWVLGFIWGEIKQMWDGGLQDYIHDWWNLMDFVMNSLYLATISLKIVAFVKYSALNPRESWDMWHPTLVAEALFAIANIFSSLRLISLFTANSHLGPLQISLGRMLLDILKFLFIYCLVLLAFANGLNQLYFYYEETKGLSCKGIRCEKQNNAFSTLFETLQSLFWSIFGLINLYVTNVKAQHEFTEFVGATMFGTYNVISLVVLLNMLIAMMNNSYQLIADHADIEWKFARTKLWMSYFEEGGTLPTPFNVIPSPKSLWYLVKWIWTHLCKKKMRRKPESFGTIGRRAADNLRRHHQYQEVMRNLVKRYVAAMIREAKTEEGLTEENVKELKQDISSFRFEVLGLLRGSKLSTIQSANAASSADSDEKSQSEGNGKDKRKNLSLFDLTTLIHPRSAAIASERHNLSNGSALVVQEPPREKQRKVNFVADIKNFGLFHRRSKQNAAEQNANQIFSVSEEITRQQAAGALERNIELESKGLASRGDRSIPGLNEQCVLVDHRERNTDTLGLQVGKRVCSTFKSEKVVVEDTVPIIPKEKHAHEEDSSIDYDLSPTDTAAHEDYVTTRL
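Assay system – TRPC4beta and mu-opioid receptor HEK293 stable cells · Measured by – Fluo4 fluorescence, kinetic · Schedule – dye loading 45 min room temperature, 110 s kinetic read · Read-out – B-scored integrated calcium fluorescence ratio · Controls – buffer and maximal DAMGO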
Kir21 block – inhibitors of mouse Kir2.1 inward-rectifier potassium channel | P35561 | HEK293-Kir2.1, FluxOR thallium flux fluorescence; active compounds read low | B-score at 10 µM | 0.85% of 310,000 active | AID 1672;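 active = fluorescence ratio B-score at or below minus 3 SD of library scores, with starting-brightness B-score within 2 SD, cut at about -4.2 in these data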;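 note: channel flux triggered by added potassium and thallium sulfate stimulus; B-score of peak minus minimum fluorescence over baseline after thallium stimulus; more negative B-score means stronger Kir2.1 block with less thallium influx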
TRPC4 block – TRPC4 (mouse) channel inhibition; Q9QUQ5; HEK293 TRPC4beta/mu-opioid, DAMGO-evoked Fluo4 calcium flux; active compounds read low; B-score at 10 µM; 0.39% of 300,000 active; AID 2247;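 active = B-score over 3 SD under the library average, no early fluorescence shift, positive overall ratio signal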
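Assay system: Stable TRPC4beta/mu-opioid receptor HEK293 cells | Reagent: DAMGO in two steps, submaximal then maximal | Compound dosing: Single concentration per test compound | Signal: Fluo4 Ca2+ flux fluorescence | Evaluation: Per-well B score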
TRPC4 PAM – TRPC4 (mouse) allosteric potentiation; Q9QUQ5; HEK293 TRPC4beta/mu-opioid, DAMGO EC20, Fluo-4 Ca2+ flux; active compounds read high; B-score at 10 µM; 0.42% of 310,000 active;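 active = B-score of calcium response area above 5 SD of library B-scores, with initial fluorescence ratio within 5 SD of library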
TRPC6 act – activators of mouse TRPC6 channel; HEK293-TRPC6 membrane potential dye fluorescence; active compounds read high; 0.13% of 310,000 active; Q61143; B-score at 10 µM; AID 2550;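 active = B-score of the integrated fluorescence ratio above library mean plus 3 SD, and starting fluorescence ratio within library mean plus 5 SD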;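 note: higher score means more depolarization so channel activation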
TRPC4 sel inh 2 – second selectivity test of TRPC6 inhibitors: effect on mouse TRPC4; shares compounds with TRPC6 inh; HEK293 TRPC4/MOR, membrane potential dye fluorescence; channel activated by saturating DAMGO dose; inhibition, % at 10 µM; 42% of 920 active;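 active = compounds whose fluorescence signal differed from control wells by over 3 SD, either direction, in both duplicate plates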
TRPC4 spec – mouse TRPC4 off-target activity of TRPC6 inhibitors. shares compounds with TRPC6 inh. HEK293 TRPC4/mu-opioid, membrane potential fluorescence. activity change, negative = inhibition, % at 10 µM. 61% of 920 active. AID 2777;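 active = rise or fall in signal beyond 3 SD of buffer-only wells in both replicate plates, either sign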;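 note: integrated kinetic ratio of fluorescence range over baseline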
HEK293 MPD ctr 2-1 – second check of TRPC6 inhibitor effects in parental HEK293 cells; signal change vs control, % at 10 µM; shares compounds with TRPC6 inh; 31% of 920 active; parental HEK293 membrane potential dye fluorescence; maximal acetylcholine challenge after compound addition;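 active = membrane potential signal moving either way by over 3 SD of the maximum-effect control, in both duplicate plates, meaning non-specific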
HEK293 MPD ctr-1 – checks TRPC6 inhibitor effects in parental HEK293 cells | shares compounds with TRPC6 inh | parental HEK293 membrane potential dye fluorescence | membrane potential signal change, % at 10 µM | 60% of 920 active | AID 2780;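 active = membrane potential signal shifting up or down by more than 3 SD of buffer-only wells, on both duplicate plates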
HEK293 MPD ctr-2 – counter-screen for TRPC6 modulators: effect in parental HEK293 cells. shares compounds with TRPC6 inh. membrane potential dye fluorescence. membrane potential signal change, % at 10 µM. 51% of 2,400 active;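 active = membrane potential signal moves up or down beyond 5 SD from buffer-only wells, on both duplicate plates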
HEK293 MPD ctr 2-2 – second check of TRPC6 modulator effects in parental HEK293 cells | shares compounds with TRPC6 inh | membrane potential dye fluorescence; after compound, maximal acetylcholine stimulation | inhibition, % at 10 µM | 14% of 2,400 active | AID 488926;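 active = membrane potential signal drops by more than 5 SD from the mean control signal, in both duplicate plates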
TRPC4/MOR mod – selectivity of TRPC6 modulators against mouse TRPC4; 69% of 2,400 active; shares compounds with TRPC6 inh; HEK293 TRPC4/mu-opioid, membrane potential fluorescence; percent change from control (negative = decrease, positive = increase), % at 10 µM;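 active = membrane potential signal moved up or down beyond 5 SD of buffer control wells, in both duplicate plates, actives on both sides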
TRPC4 ctr inh 2 – second selectivity test of TRPC6 modulators against mouse TRPC4; shares compounds with TRPC6 inh; HEK293 TRPC4/mu-opioid, membrane potential dye fluorescence; stimulated with maximal-effect DAMGO; inhibition, % at 10 µM; 55% of 2,400 active; AID 488928;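 active = drop in membrane potential signal beyond 5 SD of the control wells in both duplicate plates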;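 note: TRPC4 counter screen for TRPC6 hits run under conditions tuned for TRPC6 not TRPC4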
TRPC6 block conf – mouse TRPC6 inhibitor confirmation; shares compounds with TRPC6 inh; HEK293-TRPC6, membrane potential dye, ACh-evoked depolarization; inhibition, % at 10 µM; 43% of 3,300 active; AID 488960;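 active = fluorescence ratio falls more than 5 SD below the full-stimulation control mean, in both duplicate runs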;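 note: integrated fluorescence ratio of peak minus minimum over baseline after agonist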
TRPC6 act conf – confirmation of mouse TRPC6 activators; shares compounds with TRPC6 inh; HEK293-TRPC6 membrane potential dye fluorescence, FDSS; activation, % at 10 µM; 11% of 2,800 active;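 active = ratio signal rise beyond 5 SD above unstimulated control wells' mean, seen in both duplicate runs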
Each line names hits and unclear results; the compound was inactive in the other large screens (follow-up assays come after a bar, where shown). The list is not random: actives were taken first. Their share in the collection is about 2.9%.

Cc1cc(NCCCn2ccnc2)n2nc(-c3ccc(Cl)cc3)cc2n1	TRPC6 inh -11 | HEK293 MPD ctr-2 inactive | HEK293 MPD ctr 2-2 100% | TRPC4/MOR mod 20% | TRPC4 ctr inh 2 54% | TRPC6 block conf 54% | TRPC6 act conf inactive
Cc1cc(-c2nn(-c3ccccc3F)cc2CN2CCCC(CO)C2)c(C)s1 (stereo not drawn)	none
OC(COc1ccc(F)cc1Cl)CN1CCC(Cc2ccccc2)CC1 (stereo not drawn)	none
COc1ccc(CCn2c(=N)c(C(=O)NC3CCCC3)cc3c(=O)n4ccccc4nc32)cc1OC	TRPC6 inh -5.2 | HEK293 MPD ctr-2 -154% | HEK293 MPD ctr 2-2 inactive | TRPC4/MOR mod -33% | TRPC4 ctr inh 2 52% | TRPC6 block conf 42% | TRPC6 act conf inactive
Cc1ccc(C)c(N2CCN(C(=O)c3ccc(CS(=O)(=O)c4ccccc4C)o3)CC2)c1	TRPC6 inh -8.85 | TRPC4 sel inh 2 inactive | TRPC4 spec inactive | HEK293 MPD ctr 2-1 inactive | HEK293 MPD ctr-1 inactive | TRPC6 block conf inactive | TRPC6 act conf inactive
Cc1ccc(CC(=O)Nc2ccc(S(=O)(=O)Nc3ncccn3)cc2)cc1	none
CCn1c(SCC(=O)Nc2ccc(C)cc2)nc2sc3c(c2c1=O)CCN(C)C3	none
Cc1cc(N2CCN(c3ccc(F)cc3)CC2)nc2cc(O)ccc12	TRPC6 inh -6.27 | HEK293 MPD ctr-2 -60.5% | HEK293 MPD ctr 2-2 inactive | TRPC4/MOR mod -11.0% | TRPC4 ctr inh 2 35.5% | TRPC6 block conf inactive | TRPC6 act conf inactive
CC(NCc1ccc(N(C)C)cc1)C1CC2CCC1C2 (stereo not drawn)	TRPC6 inh -6.55 | HEK293 MPD ctr-2 231.0% | HEK293 MPD ctr 2-2 70.0% | TRPC4/MOR mod 51.0% | TRPC4 ctr inh 2 60.5% | TRPC6 block conf 77.0%
Cn1nnnc1SCC(=O)Nc1ccc(S(=O)(=O)N2CCOCC2)cc1	none
Cn1c(SCC(=O)N2CCOCC2)nc2sc3c(c2c1=O)CCCC3	TRPC6 inh -8.8 | TRPC4 sel inh 2 inactive | TRPC4 spec inactive | HEK293 MPD ctr 2-1 inactive | HEK293 MPD ctr-1 inactive | TRPC6 block conf inactive | TRPC6 act conf inactive
CCN(CC)CCN1C(=O)c2cccc3cc(N)cc(c23)C1=O	TRPC6 inh -5.5 | HEK293 MPD ctr-2 531% | HEK293 MPD ctr 2-2 inactive | TRPC4/MOR mod -32% | TRPC4 ctr inh 2 61% | TRPC6 block conf 48% | TRPC6 act conf inactive
CC(=O)Nc1ccc(-c2csc(NC(C)c3ccccc3)n2)cc1 (stereo not drawn)	none
COc1ccc(C)cc1N(CC(=O)NC1CCCC1)C(=O)Cn1nnc(-c2ccc(C)o2)n1	none
Cc1ccccc1-c1nc(P(=O)(c2ccccc2)c2ccccc2)c(N2CCOCC2)o1	none
Cc1cc(C)nc(Nc2nc(C)c3cc4c(cc3n2)OCO4)n1	TRPC6 inh -6.81 | TRPC4 sel inh 2 inactive | TRPC4 spec 9.0% | HEK293 MPD ctr 2-1 -138.5% | HEK293 MPD ctr-1 8.5% | TRPC6 block conf inactive | TRPC6 act conf inactive
Clc1ccc2c(NCc3ccccc3)ccnc2c1	TRPC6 inh -5.49 | HEK293 MPD ctr-2 -98.5% | HEK293 MPD ctr 2-2 inactive | TRPC4/MOR mod -23.0% | TRPC4 ctr inh 2 77.5% | TRPC6 block conf 37.5% | TRPC6 act conf inactive
CC(C)NC(=O)Cn1cc(C(=O)C2CC2)c2ccccc21	none
COCCCn1c(=N)c(C(=O)NC2CCCCC2)cc2c(=O)n3ccccc3nc21	TRPC6 inh -6.1 | HEK293 MPD ctr-2 inactive | HEK293 MPD ctr 2-2 inactive | TRPC4/MOR mod inactive | TRPC4 ctr inh 2 49% | TRPC6 block conf 64% | TRPC6 act conf inactive
CN(C)CCCN1c2ccccc2Sc2ccccc21	TRPC6 inh -6.39 | HEK293 MPD ctr-2 inactive | HEK293 MPD ctr 2-2 inactive | TRPC4/MOR mod inactive | TRPC4 ctr inh 2 58.0% | TRPC6 block conf 44.5% | TRPC6 act conf inactive
O=[N+]([O-])c1cc(-c2ccc(/C=N\n3cnnc3)o2)cc([N+](=O)[O-])c1	TRPC6 inh -6.2 | HEK293 MPD ctr-2 -234% | HEK293 MPD ctr 2-2 63% | TRPC4/MOR mod -34% | TRPC4 ctr inh 2 42% | TRPC6 block conf inactive | TRPC6 act conf inactive
O=C(CC1CCCCC1)NCc1ccccc1Cl	none
CC[N+](C)(C)CC/C=C1/c2ccccc2Sc2ccc(Cl)cc21	TRPC6 inh -8.8 | TRPC4 sel inh 2 inactive | TRPC4 spec -11% | HEK293 MPD ctr 2-1 inactive | HEK293 MPD ctr-1 inactive | TRPC6 block conf 79% | TRPC6 act conf inactive
Cc1ccccc1C(=O)c1cccn1CC(=O)NCc1ccccc1	none
CCCCOC(=O)C[N+](C)(C)CCOC1CC2CCC1(C)C2(C)C (stereo not drawn)	TRPC6 inh -5.2 | HEK293 MPD ctr-2 99% | HEK293 MPD ctr 2-2 inactive | TRPC4/MOR mod 23% | TRPC4 ctr inh 2 inactive | TRPC6 block conf 38%
